FN deposit inh – inhibitors of fibronectin matrix deposition, primary screen, AH1F cells, Alexa488-fibronectin fluorescence, plate reader; inhibition, % at 12.6 µM; AH1F fibroblasts, overnight; hit rate 0.086% among 350,000; AID 743247, 2014;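 active = mean inhibition across replicates of 30% or more, regardless of how many single replicates reach that level; inconclusive = mean under 30% yet at least half of replicates reach 30%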;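 note: positive control wells lacked labelled fibronectin entirely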
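Material: AH1F fibroblasts assembling fluorescent fibronectin matrix; amount: 10000 AH1F cells/well; medium: DMEM, 2% serum; reagent: Alexa488-fibronectin, 24 nM final in well; dosing: single compound dose, delivered by pin transfer; incubation: 1 h adhesion, overnight exposure; detection: fluorescence after three HBSS washes, excitation 485 nm, emission 525 nm; measure: fibronectin deposition inhibition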
rRNA inh HTS – reduced GFP signal of wild-type E. coli, primary screen, bacterial rRNA inhibitor project, GFP/RFP fluorescence, OD600, single point; E. coli WT GFP vs humanized-ribosome RFP mutants, 24 h; hits give low values; DMSO median 0, no signal -100; GFP signal change (wild-type ribosome), % (no concentration beside the values); hit rate 1.6% among 350,000;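 active = significant combined selectivity score with lowered wild-type GFP, culture density cut under 30%, mutant RFP and density less affected; inactive = any of these conditions unmet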
PDI turbidity – inhibitors of human PDI, primary screen, biochemical, turbidity, single point, plate reader; Protein disulfide-isomerase (Homo sapiens), P07237; PDI insulin aggregation turbidity, A650, 90 min; inhibition, % at 10 µM; hit rate 0.052% among 350,000; AID 588391, 2011;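 active = mean inhibition across replicates of 30% or more, whatever share of single replicates reach that level; inconclusive = mean inhibition below 30% while every single replicate reaches 30%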
Target sequence (P07237 whole entry, looked up): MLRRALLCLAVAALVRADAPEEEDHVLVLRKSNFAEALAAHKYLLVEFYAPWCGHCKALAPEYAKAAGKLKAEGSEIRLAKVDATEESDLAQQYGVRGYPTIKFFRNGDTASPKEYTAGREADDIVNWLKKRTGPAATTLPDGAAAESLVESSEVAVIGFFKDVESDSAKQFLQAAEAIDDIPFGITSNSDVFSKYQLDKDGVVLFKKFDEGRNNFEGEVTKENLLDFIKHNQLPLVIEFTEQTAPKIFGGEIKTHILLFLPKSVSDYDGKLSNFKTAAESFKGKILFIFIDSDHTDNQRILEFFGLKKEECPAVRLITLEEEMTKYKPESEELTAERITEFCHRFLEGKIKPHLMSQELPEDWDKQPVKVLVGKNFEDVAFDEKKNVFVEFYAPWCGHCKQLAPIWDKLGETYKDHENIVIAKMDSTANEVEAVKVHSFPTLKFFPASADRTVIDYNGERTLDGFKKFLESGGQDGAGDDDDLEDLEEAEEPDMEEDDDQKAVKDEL
PvdQ acylase – P. aeruginosa PvdQ acylase inhibitors, primary screen, biochemical, fluorescence, plate reader and imaging, single point. PvdQ acylase [Pseudomonas aeruginosa LESB58]. purified PvdQ acylase. inhibition, % at 10 µM. hit rate 0.063% among 340,000. AID 488965, 2010; in the data active = inhibition above about 30%, passing the limit was not always enough; inconclusive = no clear call, values can overlap the other calls;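 note: 0% = vehicle neutral wells and 100% = reference inhibitor wells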
ERp5 block – inhibitors of ERp5-driven insulin aggregation, primary screen, biochemical, turbidity, absorbance 650 nm, single point | 90 min | hit rate 0.05% among 350,000 | AID 651711, 2012 | Protein disulfide-isomerase A6 (Homo sapiens), Q15084 | inhibition, % at 9.99 µM;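 active = mean replicate inhibition above about 25%, with every replicate also reaching it, limit read from the data, passing the limit was not always enough; inconclusive = only one of those two criteria met; inactive = neither criterion met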
HIV Env fusion – inhibitors of HIV-1 Env-driven cell-cell fusion, primary screen, HeLa-JRFL effector, CEM21 target cells, luciferase; inhibition, % at 12.3 µM; hit rate 1.1% among 360,000;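 active = mean replicate inhibition score of at least 50 and every replicate individually at or above 50; inconclusive = only one of the two criteria met; inactive = mean below 50 and not all replicates reaching 50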;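 note: 0% = plate neutral controls and 100% = maraviroc near 300 nM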
Numbers without * were called inactive; i = inactive; ? = inconclusive; . = not tested or not shown; [ ] = another dose, or the depositor's remark. Rows were chosen to be rich in hits. Some 2.2% of all compounds tested hit in one or more screens of this group.

SMILES	FN deposit inh	rRNA inh HTS	PDI turbidity	PvdQ acylase	ERp5 block	HIV Env fusion
O=C(C[C@H]1CC[C@H]2[C@@H](COC[C@@H](O)CN2S(=O)(=O)c2cccc(F)c2)O1)NC1CCC1	-7.8	6.7	.	.	-7.9	1.5[16.7 µM]
Cc1ccc(S(=O)(=O)N(C)C[C@H]2Oc3ccc(NC(=O)NC(C)C)cc3C(=O)N([C@H](C)CO)C[C@@H]2C)cc1	-6.9	-4.8	.	.	0.4	-2.9[16.7 µM]
Cc1cccc(CN2CCN(CC(=O)NCCCN3CCN(c4ccc(F)cc4)CC3)C2=O)c1	.	.	-1.9	-11.5	.	58.7*
COc1ccc(NC(=O)c2cc3n(n2)C(C(F)(F)F)CC(c2ccc4c(c2)OCO4)N3)cc1OC (stereo unspecified)	.	.	-0.3	-14.0	.	.
CO[C@@H]1CN(C)C(=O)c2cc(NC(=O)NC(C)C)ccc2OC[C@H](C)N(C(=O)CC2CC2)C[C@@H]1C	1.0	0.2	.	.	0.3	-16.3[16.7 µM]
Cc1cc(N2CCN(c3nc4ccccc4s3)CC2)n2ncnc2n1	.	.	-1.6	4.1	.	86.8*
C[C@@H]1CCCCO[C@@H](CN(C)Cc2ccc(C(=O)O)cc2)[C@@H](C)CN([C@@H](C)CO)C(=O)c2cc(NS(=O)(=O)c3ccc(Cl)cc3)ccc2O1	-0.9	3.2	.	.	-2.0	-4.8[16.7 µM]
CCCC(=O)Nc1ccc2c(c1)C(=O)N(C)[C@H]1CC[C@@H](CC(=O)NCCc3ccccc3)O[C@@H]1CO2	.	2.9	.	.	.	.
COCCNC(=S)N1CCN(c2nc(-c3ccc(F)cc3)cs2)CC1	7.0	-18.4	-2.5	-5.5	3.2	30.4
OC(c1cccc(OCc2ccccc2)c1)c1nnc(-c2ccccc2)o1 (stereo unspecified)	-11.0	.	-2.4	-14.5	.	73.3*
C[C@H](CO)N1C[C@H](C)[C@@H](CN(C)Cc2ccncc2)Oc2cc(C3=CCCCC3)ccc2S1(=O)=O	.	-22.6	.	.	-6.2	64.0*[16.7 µM]
CCOc1ccc(NC(=O)COC(=O)C2CC2C)cc1 (stereo unspecified)	-4.1	13.2	-2.3	-16.8	4.3	-38.1
CC(C)OCCCNc1ncnc2c1[nH]c1ccccc12	-4.2	.	3.2	-13.9	.	77.9*
COc1ccc(CC(=O)Nc2nc(-c3cc(OC)ccc3OC)cs2)cc1	8.3	-21.8*	0.0	-2.9	-0.5	-11.6
Cc1noc(C)c1S(=O)(=O)N(C)C[C@@H]1Oc2ccc(NC(=O)NC3CCCCC3)cc2CC(=O)N([C@H](C)CO)C[C@@H]1C	1.9	-1.4	.	.	-2.3	77.8*[16.7 µM]
COCC(C)n1c(C)cc(C(=O)COC(=O)CCc2nc3ccccc3c(=O)[nH]2)c1C (stereo unspecified)	6.3	-17.4	4.1	9.4	0.4	23.5
Cc1ccc(O)c(C(=O)c2cc(C#N)c(=O)n(Cc3ccccc3)c2)c1	1.7	-13.6	-0.7	3.0	-0.7	10.2
CSC1=C(C#N)C(c2ccccc2C)C(C#N)=C(N)N1 (stereo unspecified)	.	.	11.1	-10.8	.	61.7*
Cc1cccc(COCC(Cc2ccccc2)N2CCN(C(=O)c3cccc(Cl)c3)CCC2=O)c1 (stereo unspecified)	-1.4	-17.3	-1.0	7.2	1.7	66.2*
C[C@H]1CN([C@@H](C)CO)C(=O)c2cccc(NC(=O)c3ccncc3)c2O[C@@H]1CN(C)C(=O)Nc1cccc2ccccc12	.	6.1	.	.	0.2	66.2*[16.7 µM]
CCCNC(=O)[C@H]1[C@H](CO)[C@H]2Cn3c(cccc3=O)[C@@H]1N2S(=O)(=O)c1ccccc1F	.	2.6	.	.	-1.6	.
Cc1ccc2c(CN3CCN(Cc4ccc5c(c4)OCO5)CC3)cc(=O)oc2c1C	2.8	16.2	-2.6	-3.5	4.9	.
C[C@H](CO)N1C[C@H](C)[C@H](CN(C)C(=O)C2CCCCC2)OCCCC[C@H](C)Oc2ccc(NC(=O)Nc3ccccc3)cc2C1=O	0.0	-3.6	.	.	9.1	59.7*[16.7 µM]
Cc1ccc(-c2ccc3c(c2)O[C@H](CN(C)C(=O)C2CCCCC2)[C@H](C)CN([C@H](C)CO)S3(=O)=O)cc1	-13.5	1.7	.	.	.	-5.4[16.7 µM]
O=C(c1cc(S(=O)(=O)N2CCN(c3ccccc3)CC2)ccc1Cl)N1CCCC(C(F)(F)F)C1 (stereo unspecified)	-6.5	2.5	20.5	7.5	20.1	.
SMILES	FN deposit inh	rRNA inh HTS	PDI turbidity	PvdQ acylase	ERp5 block	HIV Env fusion
O=S(=O)(c1cnc(Cl)c(Cl)c1)N1CCc2ccccc21	-3.8	-33.1*	12.7	4.9	3.8	i
C[C@H](CO)N1C[C@H](C)[C@H](CN(C)C(=O)Nc2cccc3ccccc23)Oc2c(NC(=O)c3ccncc3)cccc2C1=O	.	-11.8	.	.	-2.5	0.3[16.7 µM]
C[C@H](CO)N1C[C@H](C)[C@@H](CN(C)C(=O)Nc2ccc(C(F)(F)F)cc2)Oc2ncc(-c3cccnc3)cc2C1=O	3.1	3.9	.	.	-6.4	-14.0[16.7 µM]
C[C@H]1CN([C@@H](C)CO)C(=O)Cc2cc(NC(=O)Cn3cnnn3)ccc2O[C@H]1CN(C)Cc1ccc(C(F)(F)F)cc1	.	0.6	.	.	0.8	91.9*[16.7 µM]
COc1ccccc1C(=O)Nc1cccc(NC(C)=O)c1	.	.	4.4	2.0	.	-129.1
Cc1nc(C)c(-c2ccn(S(=O)(=O)c3ccc(Cl)cc3)n2)o1	0.2	-19.1*	1.2	-7.3	-0.2	-5.6
CCn1c2ccccc2c2cc(/C=C(/C#N)C(N)=S)ccc21	-8.5	-23.1	-1.4	-5.1	-8.1	56.6*
CC1(C)C(=Cc2ccccc2)C(=O)c2ccccc21	-8.1	-51.2	6.3	.	1.0	-17.3
Cc1cccc(Cl)c1NC(=O)N1CCCN(c2nc3ccc(Cl)cc3s2)CC1	3.7	13.3	-0.1	-9.4	0.1	9.5
CC(C)n1cnc2c(N(C)c3cccc(Cl)c3)nc(N(CCO)CCO)nc21	-0.7	-33.2*	-10.7	-10.6	-3.9	31.8
O=[N+]([O-])c1cccc(COc2ccccc2CN2CCOCC2)c1	-2.3	8.5	5.1	-0.7	4.4	55.6*
C[C@@H]1CN([C@@H](C)CO)C(=O)Cc2cc(NC(=O)Cn3cnnn3)ccc2O[C@@H]1CN(C)S(=O)(=O)c1ccccc1	.	1.4	.	.	.	.
COc1ccc(S(=O)(=O)N(C)C[C@@H]2Oc3c(NC(=O)Nc4ccc(C(F)(F)F)cc4)cccc3C(=O)N([C@@H](C)CO)C[C@H]2C)cc1	7.4	1.8	.	.	-4.3	-46.6[16.7 µM]
COc1ccc(C(=O)C/C(=C\C(=O)c2ccc(C)cc2)c2ccccc2)cc1	-3.6	.	-2.5	16.5	.	102.6*
CCOC(=O)c1cnc2ccc(OC)cc2c1NCc1ccccc1	2.8	-35.6	-2.7	-7.7	-1.0	.
O=C(c1ccc(Cl)c(S(=O)(=O)N2CCCCCC2)c1)N1CCN(c2ccccn2)CC1	6.5	.	5.0	-3.5	.	63.2*
CCC(C)NC(=O)N1c2ccccc2Sc2ccccc21 (stereo unspecified)	1.6	-31.4*	3.1	-10.0	2.1	4.5

Source: PubChem
